Results reported in ChEMBL document CHEMBL1149287, “Synthetic bryostatin analogues activate the RasGRP1 signaling pathway” (J Med Chem, 2004).
The source made the active and inactive calls. The calls are words filed in the database; no cut-off is given here.

Experiments:
PBL = experiment: Induction of T cell activation marker CD69 expression in PBL cells; format: functional, cell-based; settings: Homo sapiens
How it was run: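 Human peripheral blood lymphocytes from a healthy donor, isolated on Ficoll-hypaque, treated immediately overnight in RPMI with 100 nM DAG analogue or DMSO; fixed in 2% paraformaldehyde, co-stained for CD4 (FITC) and CD69 (PE), analysed by flow cytometry.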

[1] = target: T1, RAS guanyl-releasing protein 1 (Homo sapiens) (UniProt O95267); experiment: Induction of translocation of RasGRP1 to plasma membrane in HEK293 cells; format: cell-based
T1 sequence (whole entry): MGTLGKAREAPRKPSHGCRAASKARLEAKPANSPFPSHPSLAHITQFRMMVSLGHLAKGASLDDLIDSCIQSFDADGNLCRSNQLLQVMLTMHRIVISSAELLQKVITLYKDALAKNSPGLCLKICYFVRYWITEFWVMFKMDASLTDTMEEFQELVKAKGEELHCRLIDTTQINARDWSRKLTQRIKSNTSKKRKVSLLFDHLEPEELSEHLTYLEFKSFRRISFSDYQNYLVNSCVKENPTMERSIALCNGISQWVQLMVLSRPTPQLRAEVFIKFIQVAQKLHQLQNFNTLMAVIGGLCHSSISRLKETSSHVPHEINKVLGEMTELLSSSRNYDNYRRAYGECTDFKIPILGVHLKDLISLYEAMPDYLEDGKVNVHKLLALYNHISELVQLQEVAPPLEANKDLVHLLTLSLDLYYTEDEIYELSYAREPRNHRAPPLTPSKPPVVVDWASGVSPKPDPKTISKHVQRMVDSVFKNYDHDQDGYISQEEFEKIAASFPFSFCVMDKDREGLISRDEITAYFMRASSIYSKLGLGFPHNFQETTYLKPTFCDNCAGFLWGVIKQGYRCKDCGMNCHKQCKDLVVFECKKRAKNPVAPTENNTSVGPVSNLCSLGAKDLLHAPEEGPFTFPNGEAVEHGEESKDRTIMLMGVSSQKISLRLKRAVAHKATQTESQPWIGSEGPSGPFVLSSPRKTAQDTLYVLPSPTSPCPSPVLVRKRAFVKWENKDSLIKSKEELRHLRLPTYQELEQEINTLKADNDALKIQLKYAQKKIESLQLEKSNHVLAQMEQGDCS
How it was run: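 HEK-293 cells on glass coverslips transfected with 5 μg pEF-GFP-RasGRP1 (or pEF-GFP), after 48 h given 100 nM DAG analogue or DMSO for 10 min at 37 °C, fixed in 4% paraformaldehyde; GFP location imaged by confocal microscopy, at least five 0.45 μm slices per cell.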

Jurkat = experiment: Induction of T cell activation marker CD69 expression in Jurkat T cells at 100 nM; format: functional, cell-based; settings: Homo sapiens
How it was run: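 Jurkat T cells kept in RPMI with 10% FBS, incubated overnight with 100 nM DAG analogue or DMSO, fixed in 2% paraformaldehyde, stained with PE-anti-CD69, surface CD69 read by FACS.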

Rat2 [2] = experiment: Accumulation of Ras-GTP level in Rat2 cells expressing empty pBabePuro vector; format: functional, cell-based; settings: Rattus norvegicus
How it was run: (§1)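 Rat2 fibroblasts (DMEM, 10% FBS) stably carrying retroviral pBabePuro, empty or with human RasGRP1 cDNA, exposed 10 min to 100 nM DAG analogue or DMSO vehicle. Ras-GTP measured by Ras-binding-domain pulldown with pan-Ras immunoblot; phospho-Erk p44/p42 and total Ras by immunoblot.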

Rat2 [3] = experiment: Induction of increase in Ras-GTP level in Rat2 cells expressing human […] at 100 nM; format: functional, cell-based; how it was run: as §1
Thymocyte [4] = experiment: Activation of ERK in wild type mouse thymocytes at 100 nM; format: functional, cell-based
How it was run: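 Wild-type mouse thymocytes (RPMI 1640, 10% FBS) exposed 10 min to DAG analogue at 100, 10 or 1 nM, then lysed; phospho-Erk p44/p42 detected by immunoblot.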

Thymocyte [5] = experiment: Activation of ERK in knockout mouse RasGRP1- mutant thymocytes; format: functional, cell-based
How it was run: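 Thymocytes isolated in RPMI 1640 with 10% FBS from young wild-type or RasGRP1 knockout mice, given DMSO or DAG analogue for 10 min, then lysed and immunoblotted for phospho-Erk p44/p42.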

Lymphocyte [6] = experiment: Induction of T cell activation marker CD69 expression in concanavalin-A activated CD4+ mouse spleen lymphocytes; format: functional, tissue-based
Lymphocyte [7] = experiment: Induction of T cell activation marker CD69 expression in concanavalin-A activated CD8+ mouse spleen lymphocytes; format: functional, tissue-based

`CCCCCCCC(=O)O[C@H]1/C(=C/C(=O)OC)CC2C[C@H]([C@H](O)CC)OC(=O)C[C@H](O)C[C@@H]3CCC[C@H](C[C@H]4CCO[C@H](/C=C/C(C)(C)[C@]1(O)O2)O4)O3` was tested, and the Activity (PBL) was “Active”, the Activity [1] was “Active” and the Activity (Jurkat) was “Active”. For the same compound, the Activity (Rat2 [2]) was “inactive”, the Activity (Rat2 [3]) was “Active” and the Activity (Thymocyte [4]) was “Active”. For the same compound, the Activity (Thymocyte [5]) was “inactive”, the Activity (Lymphocyte [6]) was “Active” and the Activity (Lymphocyte [7]) was “Active”.
For `CCCCCCCC(=O)O[C@H]1/C(=C/C(=O)OC)CC2C[C@H]([C@@H](CC)OC)OC(=O)C[C@H](O)C[C@@H]3CCC[C@H](C[C@H]4CCO[C@H](/C=C/C(C)(C)[C@]1(O)O2)O4)O3`, the Activity (PBL) was “Active”, the Activity [1] was “Active” and the Activity (Jurkat) was “Active”. The Activity (Rat2 [2]) was “inactive”, the Activity (Rat2 [3]) was “Active” and the Activity (Thymocyte [4]) was “Active”. The Activity (Thymocyte [5]) was “inactive”, the Activity (Lymphocyte [6]) was “Active” and the Activity (Lymphocyte [7]) was “Active”.
`CCCCCCCCCCCCCC(=O)O[C@@H]1[C@@H](C)[C@@]2(O)[C@@H](C=C(CO)C[C@]3(O)C(=O)C(C)=C[C@@H]23)[C@@H]2C(C)(C)[C@]12OC(C)=O` was tested, and the Activity (PBL) was “Active”, the Activity [1] was “Active” and the Activity (Jurkat) was “Active”. For the same compound, the Activity (Rat2 [2]) was “inactive”, the Activity (Rat2 [3]) was “Active” and the Activity (Thymocyte [4]) was “Active”. For the same compound, the Activity (Thymocyte [5]) was “inactive”, the Activity (Lymphocyte [6]) was “Active” and the Activity (Lymphocyte [7]) was “Active”.
